Each block holds one molecule with its values, some of them ahead of it.
Tests used:
Assay type in all cases: ADME, organism-based, Macaca mulatta
[1] = Drug level in normal rhesus monkey white matter assessed as standard uptake value at 96.3 MBq, iv after 27.5 mins by microPET; conditions: in vivo
[2] = Drug level in normal rhesus monkey thalamus assessed as standard uptake value at 96.3 MBq, iv after 12 mins by microPET; conditions: in vivo, 0.2 h
[3] = Drug level in normal rhesus monkey thalamus assessed as standard uptake value at 96.3 MBq, iv after 47.5 mins by microPET; conditions: in vivo
[4] = Drug level in normal rhesus monkey cerebellum assessed as standard uptake value at 96.3 MBq, iv after 52.5 mins by microPET; conditions: in vivo, 0.875 h
In short: (§1)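 One normal rhesus monkey, each tracer given iv via the vena saphena (81.2, 96.3 or 109.4 MBq), with 1 day between tracer injections. Dynamic brain μPET over 180 min used frames of 5 × 60 s, 5 × 120 s, 9 × 300 s and 12 × 600 s. Images were reconstructed by filtered back projection with a RAMP filter. Regional time-activity curves were expressed as SUV.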

[5] = Drug level in normal rhesus monkey frontal cortex assessed as standard uptake value at 96.3 MBq, iv after 1.5 mins by microPET; conditions: in vivo, 0.025 h
[6] = Drug level in normal rhesus monkey frontal cortex assessed as standard uptake value at 96.3 MBq, iv after 8 mins by microPET; conditions: in vivo
[7] = Drug level in normal rhesus monkey frontal cortex assessed as standard uptake value at 96.3 MBq, iv after 145 mins by microPET; conditions: in vivo
[8] = Drug level in normal rhesus monkey pons assessed as standard uptake value at 109.4 MBq, iv after 87 mins by microPET; conditions: in vivo, 1.45 h
[9] = Drug level in normal rhesus monkey frontal cortex assessed as standard uptake value at 109.4 MBq, iv after 0.625 mins by microPET; conditions: in vivo, 38 s
[10] = Drug level in normal rhesus monkey frontal cortex assessed as standard uptake value at 109.4 MBq, iv after 1.5 mins by microPET; conditions: in vivo, 0.025 h; in short: as §1
[11] = Drug level in normal rhesus monkey white matter assessed as standard uptake value at 109.4 MBq, iv after 87 mins by microPET; conditions: in vivo, 1.45 h
[12] = Drug level in normal rhesus monkey cerebellum assessed as standard uptake value at 109.4 MBq, iv after 0.625 mins by microPET; conditions: in vivo, 38 s
[13] = Drug level in normal rhesus monkey white matter assessed as standard uptake value at 109.4 MBq, iv after 4.5 mins by microPET; conditions: in vivo, 0.075 h
[14] = Drug level in normal rhesus monkey parietal cortex assessed as standard uptake value at 109.4 MBq, iv after 22.5 mins by microPET; conditions: in vivo, 0.375 h
[15] = Drug level in normal rhesus monkey parietal cortex assessed as standard uptake value at 109.4 MBq, iv after 63 mins by microPET; conditions: in vivo, 1.05 h
[16] = Drug level in normal rhesus monkey white matter assessed as standard uptake value at 81.2 MBq, iv after 47.5 mins by microPET; conditions: in vivo
[17] = Drug level in normal rhesus monkey thalamus assessed as standard uptake value at 81.2 MBq, iv after 12 mins by microPET; conditions: in vivo, 0.2 h
[18] = Drug level in normal rhesus monkey thalamus assessed as standard uptake value at 81.2 MBq, iv after 37.5 mins by microPET; conditions: in vivo, 0.625 h
[19] = Drug level in normal rhesus monkey thalamus assessed as standard uptake value at 81.2 MBq, iv after 95 mins by microPET; conditions: in vivo
[20] = Drug level in normal rhesus monkey frontal cortex assessed as standard uptake value at 81.2 MBq, iv after 52.5 mins by microPET; conditions: in vivo, 0.875 h
[21] = Drug level in normal rhesus monkey frontal cortex assessed as standard uptake value at 81.2 MBq, iv after 95 mins by microPET; conditions: in vivo
[22] = Drug level in normal rhesus monkey cerebellum assessed as standard uptake value at 81.2 MBq, iv after 27.5 mins by microPET; conditions: in vivo; in short: as §1
[23] = Drug level in normal rhesus monkey frontal cortex assessed as standard uptake value at 81.2 MBq, iv after 14 mins by microPET; conditions: in vivo
[24] = Drug level in normal rhesus monkey frontal cortex assessed as standard uptake value at 81.2 MBq, iv after 22.5 mins by microPET; conditions: in vivo, 0.375 h
[25] = Drug level in normal rhesus monkey cerebellum assessed as standard uptake value at 81.2 MBq, iv after 10 mins by microPET; conditions: in vivo; in short: as §1
[26] = Drug level in normal rhesus monkey cerebellum assessed as standard uptake value at 152.9 MBq, iv after 12 mins by microPET; conditions: in vivo, 0.2 h
In short: (§2)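 One normal rhesus monkey received each tracer via the vena saphena, with 1 day between injections. Dynamic μPET ran 180 min for 18F tracers (5×60 s, 5×120 s, 9×300 s, 12×600 s) and 90 min for the 11C tracer (5×60 s, 5×120 s, 9×300 s, 3×600 s). Filtered back-projection reconstruction (RAMP filter) was used. Time-activity curves were drawn to give regional SUV.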

[27] = Drug level in normal rhesus monkey cerebellum assessed as standard uptake value at 152.9 MBq, iv after 14 mins by microPET; conditions: in vivo; in short: as §2
[28] = Drug level in normal rhesus monkey cerebellum assessed as standard uptake value at 152.9 MBq, iv after 37.5 mins by microPET; conditions: in vivo, 0.625 h; in short: as §2
[29] = Drug level in normal rhesus monkey frontal cortex assessed as standard uptake value at 152.9 MBq, iv after 1.5 mins by microPET; conditions: in vivo, 0.025 h
In short: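 One normal rhesus monkey, tracer given iv via the vena saphena (152.9 MBq), with at least 1 day between tracer injections. Dynamic brain μPET over 90 min used frames of 5 × 60 s, 5 × 120 s, 9 × 300 s and 3 × 600 s. Images were reconstructed by filtered back projection with a RAMP filter. Regional time-activity curves were expressed as SUV.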

[30] = Drug level in normal rhesus monkey white matter assessed as standard uptake value at 152.9 MBq, iv after 14 mins by microPET; conditions: in vivo
[31] = Drug level in normal rhesus monkey white matter assessed as standard uptake value at 152.9 MBq, iv after 22.5 mins by microPET; conditions: in vivo, 0.375 h
[32] = Drug level in normal rhesus monkey thalamus assessed as standard uptake value at 152.9 MBq, iv after 22.5 mins by microPET; conditions: in vivo, 0.375 h
[33] = Drug level in normal rhesus monkey thalamus assessed as standard uptake value at 152.9 MBq, iv after 65 mins by microPET; conditions: in vivo
[34] = Drug level in normal rhesus monkey pons assessed as standard uptake value at 152.9 MBq, iv after 12 mins by microPET; conditions: in vivo, 0.2 h
[35] = Drug level in normal rhesus monkey pons assessed as standard uptake value at 152.9 MBq, iv after 37.5 mins by microPET; conditions: in vivo, 0.625 h
[36] = Drug level in normal rhesus monkey pons assessed as standard uptake value at 152.9 MBq, iv after 75 mins by microPET; conditions: in vivo, 1.25 h
[37] = Drug level in normal rhesus monkey parietal cortex assessed as standard uptake value at 152.9 MBq, iv after 22.5 mins by microPET; conditions: in vivo, 0.375 h

SUV [1]: 1.39 | SUV [2]: 2.38 | SUV [3]: 2.25 | SUV [4]: 1.25 | SUV [5]: 1.43 | SUV [6]: 1.98 | SUV [7]: 1.44
SMILES: CN(C)c1ccc2nc(-c3ccc([18F])cc3)sc2c1

SUV [8]: 4.84 | SUV [9]: 1.15 | SUV [10]: 3.35 | SUV [11]: 3.65 | SUV [12]: 2.19 | SUV [13]: 2.62 | SUV [14]: 4.93 | SUV [15]: 4.18
SMILES: Nc1ccc2nc(-c3ccc([18F])cc3)sc2c1

SUV [16]: 3.674 | SUV [17]: 4.684 | SUV [18]: 5.69 | SUV [19]: 5.301 | SUV [20]: 5.321 | SUV [21]: 4.745 | SUV [22]: 2.224 | SUV [23]: 6.096 | SUV [24]: 5.717 | SUV [25]: 3.021
SMILES: CNc1ccc2nc(-c3ccc([18F])cc3)sc2c1

SUV [26]: 2.252 | SUV [27]: 2.11 | SUV [28]: 0.996 | SUV [29]: 0.478 | SUV [30]: 1.428 | SUV [31]: 1.229 | SUV [32]: 1.903 | SUV [33]: 0.85 | SUV [34]: 2.117 | SUV [35]: 1.229 | SUV [36]: 0.834 | SUV [37]: 1.453
SMILES: [11CH3]Nc1ccc(-c2nc3ccc(O)cc3s2)cc1 [PITTSBURGH COMPOUND B]

From ChEMBL document CHEMBL1154674, “Synthesis and evaluation of three 18F-labeled aminophenylbenzothiazoles as amyloid imaging agents” (J Med Chem, 2009)
